The record followed here is ChEMBL document CHEMBL2331178, “Novel pyridinone derivatives as non-nucleoside reverse transcriptase inhibitors (NNRTIs) with high potency against NNRTI-resistant HIV-1 strains” (J Med Chem, 2013).

Data set [1] has as its target Human immunodeficiency virus type 1 reverse transcriptase (Human immunodeficiency virus 1, UniProt Q72547). The data set is described as follows: Inhibition of HIV1 reverse transcriptase after 1 hr by colorimetric assay. Summed up:
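Purified recombinant wild-type RT with poly(rA)/oligo(dT)16 template-primer and serial inhibitor concentrations. Incubated 1 h at 37 °C. Incorporated biotin detected with streptavidin-alkaline phosphatase and PNPP (30 min, 37 °C), read colorimetrically.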

Data set [2] deals with Human immunodeficiency virus 1. The data set is described as follows: Antiviral activity against NNRTI-resistant Human immunodeficiency virus 1 A17 double mutant infected in human TZM-bl cells assessed decrease in p24 level after 7 days by ELISA. To be noted: Human immunodeficiency virus 1, A17, TZM-bl, 168 h. The format is functional, organism-based. In general terms: In an ELISA, binding on a coated surface is turned into a signal by an enzyme label.

Data set [3] is described as follows: Selectivity index, ratio of CC50 for human TZM-bl cells to EC50 for Human immunodeficiency virus 1 A17 infected in human TZM-bl cells. The format is toxicity, cell-based. To be noted: read-out: Ratio CC50/EC50.
The subject of data set [4] is Human immunodeficiency virus 1. The data set can be described thus: Antiviral activity against Human immunodeficiency virus 1 SF33 infected in human TZM-bl cells assessed decrease in p24 level after 7 days by ELISA. The format is functional, organism-based. The following applies: Human immunodeficiency virus 1, SF33, TZM-bl, 168 h.
Data set [5] in a line: Selectivity index, ratio of CC50 for human TZM-bl cells to EC50 for Human immunodeficiency virus 1 SF33 infected in human TZM-bl cells. The format is toxicity, cell-based. The following applies: read-out: Ratio CC50/EC50.
The nature of data set [6]: Cytotoxicity against human TZM-bl cells. The format is cell-based.
The test system of data set [7] is Human immunodeficiency virus 1. The data set is described as follows: Antiviral activity against NNRTI-resistant Human immunodeficiency virus 1 A17 double mutant infected in human MT4 cells assessed decrease in p24 level after 7 days by ELISA. The format is functional, organism-based. The following applies: Human immunodeficiency virus 1, A17, MT4, 168 h. In outline: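 MT4 cells (4×10^4/well) were infected with 200 TCID50 HIV-1 and held 2 h at 37 °C, then serially diluted compound was added. […] The K103N and Y181C viruses came from transfecting RT-mutant plasmids into 293T/17 cells.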

The nature of data set [8]: Selectivity index, ratio of CC50 for human MT4 cells to EC50 for Human immunodeficiency virus 1 A17 infected in human MT4 cells. The format is toxicity, cell-based. To be noted: read-out: Ratio CC50/EC50.
Data set [9] relates to Human immunodeficiency virus 1. The data set is described as follows: Antiviral activity against Human immunodeficiency virus 1 SF33 infected in human MT4 cells assessed decrease in p24 level after 7 days by ELISA. The format is functional, organism-based. To be noted: Human immunodeficiency virus 1, SF33, MT4, 168 h. In outline: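 MT4 cells (4×10^4/well) infected with 200 TCID50 of HIV-1 for 2 h at 37 °C, then serial dilutions of compound added. After 7 days at 37 °C, p24 measured in a commercial ELISA.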

The nature of data set [10]: Cytotoxicity against human MT4 cells after 3 days by XTT assay. The format is cell-based. Summed up: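 Graded compound concentrations added to MT4 cells (5×10^4/well) for 3 days at 37 °C. CCK-8 reagent then added for 4 h at 37 °C to develop the XTT formazan product, and absorbance read at 450 nm. CC50 derived from percent cytotoxicity.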
The nature of data set [11]: Selectivity index, ratio of CC50 for human MT4 cells to EC50 for Human immunodeficiency virus 1 SF33 infected in human MT4 cells. The following applies: read-out: Ratio CC50/EC50. The format is toxicity, cell-based.

SMILES strings stand for the structures. A value given as a limit tells only on which side of the number the result lay.

What is called IC50 is the concentration needed to halve the response being measured. A word on the EC50: it is the concentration at which the effect is half-maximal. For orientation: CC50 means the concentration at which the toxic effect on the cells reaches its halfway point. A lower CC50 goes with greater toxicity to the cells.

In [1], `CCOC(=O)c1c(OC2CCCC2)cc(Cc2ccccc2)[nH]c1=O` registered an IC50 above 100 µM.

Consider `CCOC(=O)c1c(OC2CCCCC2)cc(Cc2ccccc2)[nH]c1=O`, for which the IC50 in [1] worked out at 81 µM.

Molecule `CCOC(=O)c1c(OC2CCCCCC2)cc(Cc2ccccc2)[nH]c1=O` yielded an IC50 in data set [1] above 100 µM.

In turn, `CCOC(=O)c1c(OC2CCCCC2C)cc(Cc2ccccc2)[nH]c1=O` (mixture of isomers) came in with an IC50 in data set [1] of 5.29 µM.

Turning to `CCOC(=O)c1c(OC2CCCCC2Cl)cc(Cc2ccccc2)[nH]c1=O` (mixture of isomers), the IC50 in data set [1] was above 100 µM.

For `CCOC(=O)c1c(OC2CCCC(C)C2)cc(Cc2ccccc2)[nH]c1=O` (mixture of isomers), in [1], the IC50 turned out to be 19.8 µM. This lies in the double-digit micromolar range.

Take `CCOC(=O)c1c(OC2CCC(C)CC2)cc(Cc2ccccc2)[nH]c1=O` (mixture of isomers): the IC50 in [1] is 32.9 µM.

The molecule `CCOC(=O)c1c(OC2C(C)CCCC2C)cc(Cc2ccccc2)[nH]c1=O` (mixture of isomers) had an IC50 in data set [1] of 37.1 µM. This IC50 and that of the molecule before are within 1.5-fold of each other.

In data set [1], `CCOC(=O)c1c(OC2CC(C)CC(C)C2)cc(Cc2ccccc2)[nH]c1=O` (mixture of isomers) displayed an IC50 of 73.5 µM.

Molecule `CCOC(=O)c1c(OC2CC(C)CC(C)(C)C2)cc(Cc2ccccc2)[nH]c1=O` (mixture of isomers) came in with an IC50 in data set [1] above 100 µM.

`CC1CCCCC1Oc1cc(Cc2ccccc2)[nH]c(=O)c1` (mixture of isomers) had an IC50 in [1] of 59.3 µM.

Regarding `CC1CCCCC1Oc1cc(Cc2ccccc2)[nH]c(=O)c1Br` (mixture of isomers), 1.21 µM corresponded to half-maximal inhibition in data set [1] (IC50).

Take `CC1CCCCC1Oc1cc(Cc2ccccc2)[nH]c(=O)c1I` (mixture of isomers): the midpoint of inhibition in [1], the IC50, lay at 0.59 µM. This IC50 lies about 2.1-fold lower than the previous one.

In data set [1], `CC(C)c1c(OC2CCCCC2C)cc(Cc2ccccc2)[nH]c1=O` (mixture of isomers) returned an IC50 of 0.41 µM.

Turning to `COc1ccc(Cc2cc(OC3CCCCC3C)c(C(C)C)c(=O)[nH]2)cc1` (mixture of isomers), the EC50 in data set [2] is above 10 µM; in data set [4] it was 0.005 µM; in data set [7] it was 0.479 µM; in data set [9], 0.006 µM. Further, the selectivity ratio was below 13 in data set [3], 26500 in data set [5], 155 in data set [8] and 12400 in [11]. Also, the CC50 in [6] was found to be 132 µM. This molecule also returned an IC50 in data set [1] of 0.033 µM. Besides, half-maximal cytotoxicity in data set [10] (CC50 at 72 h) was put at 74.5 µM.

`Cc1ccc(Cc2cc(OC3CCCCC3C)c(C(C)C)c(=O)[nH]2)cc1` (mixture of isomers): the EC50 in [2] is above 10 µM; in data set [4], 0.057 µM; in [7] it was above 10 µM; in data set [9], 0.006 µM. For the same molecule, the selectivity ratio in data set [3] was below 9; in data set [5] it was 1740; in [8], below 11; in [11], 18700. The midpoint of cytotoxicity in data set [6], the CC50, lay at 99 µM. This molecule also came in with an IC50 in data set [1] of 0.059 µM. In [10], the CC50 at 72 h stood at 112 µM.

Consider `CCOC(=O)c1c(OC2CCCCC2C)cc(CCc2ccccc2)[nH]c1=O` (mixture of isomers), for which, in data set [1], the IC50 is above 100 µM.

Take `CC1CCCCC1Oc1cc(CCc2ccccc2)[nH]c(=O)c1Br` (mixture of isomers): the EC50 in data set [2] was above 10 µM; in data set [4], 0.092 µM; in [7] it was 4.32 µM; in data set [9] it was 0.003 µM. In addition, the selectivity ratio in data set [3] is below 8; in [8], 23; in data set [11] it was 33400. Moreover, in [6], the CC50 is 83.1 µM. In [1], this molecule gave an IC50 of 0.65 µM. For the same molecule, half-maximal cytotoxicity in data set [10] (CC50 at 72 h) was put at 100 µM.

Turning to `CC(C)c1c(OC2CCCCC2C)cc(CCc2ccccc2)[nH]c1=O` (mixture of isomers), the EC50 was determined as 0.6 µM in data set [2], 0.036 µM in [4], 2.75 µM in data set [7] and 0.007 µM in [9]. Also, the selectivity ratio in data set [3] is 191; in [5] it was 3180; in data set [8], 73; in data set [11], 28800. Also, in data set [6], the CC50 stood at 114 µM. In data set [1], this molecule had an IC50 of 0.01 µM. In data set [10], this molecule showed a CC50 at 72 h of 201 µM.
